Screens deposited in PubChem BioAssay by The Scripps Research Institute Molecular Screening Center.
An excerpt weighted towards active compounds, which were near 2.3% of everything screened.
PAD4 inh: blocks human protein arginine deiminase 4; Q9UM07; recombinant PAD4, RCA probe fluorescence polarization; inhibition, % at 6.36 µM; 0.41% of 330,000 active; AID 485272;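 active = percent inhibition above a cutoff equal to the mean of all tested compounds plus 3 SD, cut at about 15% in these data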
Fam108B inh: counter-screen for RBBP9 inhibitors: inhibitors of mouse Fam108B; inhibition, % at 9.51 µM; recombinant Fam108B, FP-Rh probe fluorescence polarization; 0.33% of 300,000 active;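 active = inhibition above the screen mean inhibition plus 3 SD, computed separately per campaign, cut at about 18% in these data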;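 note: inhibitors lower polarization as less probe binds the enzyme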
RBBP9 inhibitor: blocks human serine hydrolase RBBP9. recombinant RBBP9, FP-Rh probe fluorescence polarization. inhibition, % at 7.94 µM. 0.2% of 220,000 active. AID 1515;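 active = inhibition above the campaign mean of all tested compounds plus 3 SD, cut at about 14% in these data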
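Assay system: recombinant human RBBP9; Reagent: Serine-hydrolase probe FP-Rh, 375 nM pre-mixing; Doses: 7.94 µM single dose, 0.794% DMSO; Incubation: 30 min then 45 min, 25 °C; Detection: fluorescence polarization (mP), excitation 525 nm, emission 598 nm; Evaluation: percent inhibition from mP, scaled between DMSO and no-protein wells.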
PRMT1 FP inh: PRMT1 (human) inhibition, primary screen. AID 652257. Q99873. recombinant PRMT1, activity-based probe fluorescence polarization. 1.3% of 370,000 active. inhibition, % at 2.79 µM;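 active = inhibition above about 21% made by adding two undisclosed values, limit read from the data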
Target sequence (Q99873 whole entry, looked up): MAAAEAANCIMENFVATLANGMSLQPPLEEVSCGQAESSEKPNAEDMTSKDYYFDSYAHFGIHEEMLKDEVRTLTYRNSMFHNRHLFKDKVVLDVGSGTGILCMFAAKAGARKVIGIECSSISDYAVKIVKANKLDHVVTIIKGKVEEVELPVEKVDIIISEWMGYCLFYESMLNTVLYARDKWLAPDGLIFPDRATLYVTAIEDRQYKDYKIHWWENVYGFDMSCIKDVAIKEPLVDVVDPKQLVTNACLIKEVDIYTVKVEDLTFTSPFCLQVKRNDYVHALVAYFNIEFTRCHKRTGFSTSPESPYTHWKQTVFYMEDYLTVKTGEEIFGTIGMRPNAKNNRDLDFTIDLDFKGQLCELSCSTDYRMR
GSTO1 inh: blocks human GSTO1 in RBBP9 counter-screen; 1.1% of 300,000 active; P78417; recombinant GSTO1, activity-based probe fluorescence polarization; inhibition, % at 5.96 µM;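 active = inhibition above the campaign mean inhibition plus 3 SD, cut at about 35% in these data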
Target sequence (P78417 whole entry, looked up): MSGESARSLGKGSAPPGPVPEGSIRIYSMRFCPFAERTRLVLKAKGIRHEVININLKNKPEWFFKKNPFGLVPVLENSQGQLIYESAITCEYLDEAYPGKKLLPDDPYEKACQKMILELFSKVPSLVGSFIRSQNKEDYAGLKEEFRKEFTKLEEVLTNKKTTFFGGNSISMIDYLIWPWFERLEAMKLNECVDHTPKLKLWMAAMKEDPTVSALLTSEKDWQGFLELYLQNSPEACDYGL
PME-1 inh: blocks human protein phosphatase methylesterase 1; Q9Y570; recombinant PME-1, FP-Rh probe fluorescence polarization; inhibition, % at 5.9 µM; 0.53% of 320,000 active;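 active = inhibition above the campaign mean of all compounds plus 3 SD, cut at about 26% in these data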;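 note: competitive labeling of PME-1 active site by serine hydrolase directed probe; inhibitors block probe labeling so polarization falls and inhibition rises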
Fam108b confirm: Fam108b (mouse) hydrolase inhibition, confirmation assay; shares compounds with Fam108B inh; recombinant Fam108b, FP-Rh probe fluorescence polarization; inhibition, % at 9.51 µM; 44% of 930 active; AID 1978;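 active = inhibition above a limit from the primary screen, the mean over all compounds plus 3 SD, cut at about 19% in these data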;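 note: inhibitors free the probe so polarization falls as inhibition rises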
Fam108b ABPP HTS: mouse ABHD17B inhibition; shares compounds with Fam108B inh; recombinant Fam108b, gel-based ABPP, fluorophosphonate probe; inhibition, % at 20 µM; 44% of 260 active; in the data active = inhibition above about 40%
Hits are given with their value; i = inactive; nt = no result given.

SMILES | PAD4 inh | Fam108B inh | RBBP9 inhibitor | PRMT1 FP inh | GSTO1 inh | PME-1 inh | Fam108b confirm | others
COc1ccc2ccccc2c1/C=N/NC(=O)c1cccc(Br)c1 | i | i | i | i | i | i | nt
O=[N+]([O-])c1ccc(S(=O)(=O)Nc2ccc(-c3csc(-c4ccccc4)n3)cc2)cc1 | i | 25 | i | i | i | i | i
CC1CC1C(=O)Nc1nc(-c2ccc(Cl)s2)cs1 (centres undefined) | i | 20.4 | i | i | i | i | i
O=C1CC(N2CCN(c3ccccn3)CC2)C(=O)N1c1ccc(F)cc1 (centres undefined) | i | i | i | i | i | i | nt
Cc1nnc(SCC2=C(C(=O)O)N3C(=O)C(NC(=O)Cn4cnnn4)C3SC2)s1 (centres undefined) | i | i | nt | i | i | i | nt
COc1cc(-c2nc(-c3ccc4c(c3)-c3ccccc3S4(=O)=O)c(-c3ccccc3)[nH]2)cc(OC)c1OC | i | 29.0 | i | i | i | i | i
Cc1ccc(S(=O)(=O)/N=C2/NC(=O)/C(=C/c3cc([N+](=O)[O-])ccc3O)S2)cc1 | i | 18 | nt | i | i | i | 21
COc1ccc2c(c1)CC/C(=C/c1ccncc1)C2=O | i | i | i | nt | i | i | nt
Cc1cc(C)c(S(=O)(=O)N2CCN(C(=O)CCOc3ccccc3C)CC2)c(C)c1 | i | nt | nt | i | nt | i | nt
NS(=O)(=O)c1ccc(CCNC(=O)c2ccc(CS(=O)(=O)c3ccc(Br)cc3)o2)cc1 | i | i | nt | i | i | i | nt
Fc1ccc(-c2nc3c(Cl)cc(C(F)(F)F)cn3c2Cc2cccc(Cl)c2)cc1 | nt | nt | nt | i | nt | nt | nt
COc1ccc(Cl)cc1Nc1nc(-c2sc(NC(=O)c3ccco3)nc2C)cs1 | i | 19 | i | i | i | i | i
Cc1ccc(C(C)C)c(OCc2ccc(C(=O)N/N=C/c3ccc(O)cc3O)cc2)c1 | i | 28.1 | i | i | i | 35.4 | i
COc1ccc(-c2nc(SCC(=O)NCc3ccco3)c(-c3ccccc3)[nH]2)cc1OC | i | 20 | i | i | i | i | i
COc1ccc(Cl)cc1C(=O)NNC(=S)NC(=O)c1ccc(F)c(F)c1 | i | i | nt | nt | i | i | nt
Nc1ccc(O)cc1 | 52.0 | 64.1 | nt | nt | 97.8 | 49.6 | i
CN(CC(=O)Nc1c(Cl)cccc1Cl)C(=O)Cc1cccs1 | i | nt | nt | i | nt | i | nt
Cc1cc(C)nc(Nc2ncc(O)n2-c2ccc(C)c(C)c2)n1 | i | i | i | i | i | i | nt
COc1cccc(/C=N/NC(=O)c2cc3c(OC)ccc(OC)c3[nH]2)c1O | i | 27.4 | nt | i | i | 42.2 | i
COc1cc(/C=N/NC(=O)c2ccncc2)ccc1OC(C)=O | i | i | nt | i | i | i | nt
CCOC(=O)c1csc(NC(=O)C2CCCN(S(=O)(=O)c3ccc(Br)s3)C2)n1 (centres undefined) | nt | nt | nt | i | nt | nt | nt
S=C(NCc1ccccc1)NCc1cccc(CNC(=S)NCc2ccccc2)c1 | i | 36 | i | i | i | 35 | 25
COc1ccc(Cl)cc1NC(=O)CSc1nnc(Cc2ccc(C)cc2)c(=O)[nH]1 | i | i | nt | 24 | i | i | nt
NS(=O)(=O)c1ccc(N/N=C/c2ccc(O)cc2O)c([N+](=O)[O-])c1 | i | i | i | i | i | i | nt
COc1ccc(O)c(/C=N/NC(=S)Nc2cccc(S(=O)(=O)N(C)C)c2)c1 | i | 37.3 | i | i | i | 52.9 | i
SMILES | PAD4 inh | Fam108B inh | RBBP9 inhibitor | PRMT1 FP inh | GSTO1 inh | PME-1 inh | Fam108b confirm | others
Cn1c(CNc2cccc(Cl)c2)nnc1SCC#N | i | i | i | i | i | i | nt
Cc1ccc(-n2c(SCn3nnc4ccccc4c3=O)nnc2-c2cccnc2)c(C)c1 | i | i | i | i | i | i | nt
CN(C)c1ccc(/C=C(\C#N)C(=O)NCc2ccco2)cc1 | i | 29 | i | nt | i | i | i
O=C(N/N=C/c1c(O)ccc2ccccc12)c1cccc(C(F)(F)F)c1 | i | 18.7 | i | i | i | i | i
CN(C(=O)Cn1nc(C(=O)O)c2ccccc2c1=O)c1ccccc1 | i | i | nt | i | i | i | nt
COc1ccc(/C=N/NC(=O)c2ccc3nc[nH]c3c2)c(OC)c1 | i | i | nt | i | i | i | nt
O=[N+]([O-])c1ccc2nc(-c3ccc(Cl)cc3)[nH]c2c1 | i | 19.5 | i | i | i | i | i
COc1ccc(Nc2nc(N)c(C(=O)c3ccc(F)cc3)s2)cc1 | i | 49.6 | nt | i | i | i | i
O=C(CSc1ccc(-c2ccco2)nn1)NCc1ccccc1Cl | i | 21.5 | i | i | i | i | i
CN1/C(=C\C=C2/C(=O)Oc3ccccc3C2=O)C(C)(C)c2ccccc21 | i | 139 | i | i | i | i | i
CC1(C)CC(N(Cc2cccs2)C(=O)c2ccco2)CCO1 (centres undefined) | i | i | i | i | i | i | nt
CCCCCCCCCCCCCCCC[n+]1ccc(C=NO)cc1 | nt | nt | nt | nt | nt | nt | nt | Fam108b ABPP HTS=75
COc1ccc(N=c2scc(-c3ccc(S(=O)(=O)N4CCOCC4)cc3)n2CCCO)cc1 | nt | nt | i | nt | nt | nt | nt
CCc1cc(C(Cc2ccc3ccccc3n2)=NO)c(O)cc1O | nt | nt | nt | nt | nt | nt | nt | Fam108b ABPP HTS=40.0
CC(=O)c1cccc(N2C(=O)CC(N3CCN(S(=O)(=O)c4ccccc4F)CC3)C2=O)c1 (centres undefined) | i | nt | nt | i | nt | nt | nt
Nc1c(S(=O)(=O)c2cccc(Cl)c2)c2nc3ccccc3nc2n1N=Cc1ccc(O)c(O)c1 | nt | nt | nt | nt | nt | nt | nt | Fam108b ABPP HTS=80
COc1ccc(/C=N/NC(=O)c2cc(C34CC5CC(CC(C5)C3)C4)[nH]n2)cc1O | i | 24.1 | i | i | i | i | i
CCc1cc(C(=O)O)c(NC(=O)/C=C/c2ccc(OC)c(OC)c2)s1 | i | 32 | i | i | i | i | i
Cc1nnc(C)n1N1C(=O)c2cccc3cccc(c23)C1=O | i | i | i | i | i | i | nt
COC(=O)NCc1cc2cc(Cl)ccc2[nH]1 | i | i | i | i | i | i | nt
O=C(OCc1nnc(-c2ccc(Cl)cc2)o1)C12CC3CC(CC(O)(C3)C1)C2 | i | i | i | i | i | i | nt
N#Cc1c(Cl)c(Cl)c2nnc(-c3ccc(Br)cc3)n2c1Cl | i | 19 | i | i | i | i | i
O=C(Nc1ccccc1F)Nc1cccc2ccc(O)cc12 | i | 18 | i | i | i | 34 | i
O=C(Nc1cc(S(=O)(=O)N2CCOCC2)ccc1N1CCCC1)c1cnccn1 | i | 18.4 | i | i | i | i | 22.7
O=C(Nc1ccc(-c2csc(Nc3cccc(C(F)(F)F)c3)n2)cc1)c1cc([N+](=O)[O-])cc(C(F)(F)F)c1 | i | 41 | nt | i | i | i | i
